{
  "source": "paper PMC5420486",
  "about": "(Clinical cancer research : an official journal of the …, 2016)",
  "key": {"[1]": {"system": "Asian patients with advanced HCC", "assay": "Phase I dose-escalation, standard 3+3 design", "assay_type": "in vivo"}, "[2]": {"system": "patients with advanced HCC", "assay": "Safety assessment: adverse events graded by CTCAE v3.0", "assay_type": "in vivo, human", "conditions": "for Diarrhoea: treatment-related AE"}, "[3]": {"system": "advanced hepatocellular carcinoma (HCC) patients", "assay": "Anti-tumor activity and survival", "assay_type": "in vivo, human"}, "[4]": {"assay": "Plasma pharmacokinetics, noncompartmental analysis", "assay_type": "in vivo, human", "conditions": "for Tmax: human, plasma, oral", "procedure,_shortened": "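Patients were dosed orally once daily. Blood was drawn within 60 minutes predose and at 1, 2, 3, 4, 6, 8 and 24 h post dose on days 1 and 15, in both escalation and expansion cohorts. Cmax, Tmax, AUC0-24, AUC0-∞, T1/2, C24 and CL/F were derived from plasma test compound concentrations by noncompartmental analysis.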"}, "advanced HCC patients": {"system": "advanced HCC patients", "assay": "Pharmacogenomic and exploratory biomarker subgroup analyses of TTP", "assay_type": "in vivo, human", "conditions": "30 mg QD", "procedure,_shortened": "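Advanced HCC patients took oral test compound once daily. For genotyping, venous blood DNA was typed at 20 SNPs in 14 candidate genes by Sanger sequencing or TaqMan assays. Circulating markers, including IL6, were measured by Searchlight at baseline (day 1). TTP ran from drug start to documented progression or death. Genotype was tested by time-to-event models with score (log-rank) test, unadjusted. Biomarkers were tested by proportional hazards regression, univariate and covariate-adjusted.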"}, "[5]": {"system": "patients with other solid tumors", "conditions": "other tumor types, predominantly non-Asian populations; cited from earlier work"}, "[6]": {"system": "Asia-Pacific patients with HCC", "conditions": "cited from earlier work"}, "[7]": {"conditions": "30 mg QD, RECIST population (n=38)"}, "[8]": {"conditions": "30 mg QD, mRECIST population (n=35)"}},
  "note": "Entries after “also recorded” stand apart in the source; their conditions may differ.",
  "data": [
    {"smiles": "COc1cc2c(Oc3ccc(NC(=O)C4(C(=O)Nc5ccc(F)cc5)CC4)cc3F)ccnc2cc1OCCCN1CCOCC1", "note": "[foretinib]", "values": [
      {"measurement": "maximum tolerated dose (MTD)", "setting": "[1]; Asian patients with advanced HCC, oral, first-line", "value": 30, "unit": "mg QD"},
      {"measurement": "dose-limiting toxicities (DLTs)", "setting": "[1]; in vivo", "value": "no DLTs"},
      {"measurement": "fatal events", "setting": "[2]; 30 mg", "value": "three"},
      {"measurement": "relation of fatal events to study treatment", "setting": "[2]; 30 mg", "value": "none of these events were considered related to study treatment"},
      {"measurement": "dose reductions due to an AE", "setting": "[2]; 30 mg QD", "value": "no patients; also recorded: no dose reductions"},
      {"measurement": "Abdominal pain", "setting": "[2]; 30 mg QD, N=39, all patients", "value": "5 (12·8) n (%)"},
      {"measurement": "Cough", "setting": "[2]; 30 mg QD, N=39, all patients", "value": "6 (15·4) n (%)"},
      {"measurement": "Hypoalbuminaemia", "setting": "[2]; 30 mg QD, N=39, all patients", "value": "7 (17·9) n (%)"},
      {"measurement": "Insomnia", "setting": "[2]; 30 mg QD, N=39, all patients", "value": "6 (15·4) n (%)"},
      {"measurement": "Diarrhoea", "setting": "[2]; 30 mg QD, N=39, all patients", "value": "6 (15·4) n (%)"},
      {"measurement": "Abdominal pain", "setting": "[2]; 30 mg QD, N=39, grade 3", "value": "3 (7·7) n (%)"},
      {"measurement": "Cough", "setting": "[2]; 30 mg QD, N=39, grade 3", "value": "0 n (%)"},
      {"measurement": "Hypoalbuminaemia", "setting": "[2]; 30 mg QD, N=39, grade 3", "value": "5 (12.8) n (%)"},
      {"measurement": "Insomnia", "setting": "[2]; 30 mg QD, N=39, grade 3", "value": "1 (2.6) n (%)"},
      {"measurement": "Diarrhoea", "setting": "[2]; 30 mg QD, N=39, grade 3", "value": "0 n (%)"},
      {"measurement": "Abdominal pain", "setting": "[2]; 30 mg QD, N=39, grade 4", "value": "0 n (%)"},
      {"measurement": "Cough", "setting": "[2]; 30 mg QD, N=39, grade 4", "value": "0 n (%)"},
      {"measurement": "Hypoalbuminaemia", "setting": "[2]; 30 mg QD, N=39, grade 4", "value": "0 n (%)"},
      {"measurement": "Insomnia", "setting": "[2]; 30 mg QD, N=39, grade 4", "value": "0 n (%)"},
      {"measurement": "Oedema peripheral", "setting": "[2]; 30 mg QD, N=39, grade 4", "value": "1 (2.6) n (%)"},
      {"measurement": "Diarrhoea", "setting": "[2]; 30 mg QD, N=39, grade 4", "value": "0 n (%)"},
      {"measurement": "median time to progression (TTP)", "setting": "[3]; 30 mg QD", "value": 4.2, "unit": "months"},
      {"measurement": "Disease stabilization rate", "setting": "[3]; [7]", "value": "24 (63·2) n (%)"},
      {"measurement": "Objective response rate", "setting": "[3]; [7]", "value": "3 (7·9) n (%)"},
      {"measurement": "Patients achieving best overall response: Complete response", "setting": "[3]; [7]", "value": "0 n (%)"},
      {"measurement": "Patients achieving best overall response: Disease progression", "setting": "[3]; [7]", "value": "14 (36.8) n (%)"},
      {"measurement": "Patients achieving best overall response: Partial response", "setting": "[3]; [7]", "value": "3 (7.9) n (%)"},
      {"measurement": "Patients achieving best overall response: Stable disease", "setting": "[3]; [7]", "value": "21 (55.3) n (%)"},
      {"measurement": "median overall survival (OS)", "setting": "[3]; 30 mg QD, all enrolled patients treated at the MTD (N=39), Kaplan-Meier", "value": 15.7, "unit": "months"},
      {"measurement": "Disease stabilization rate", "setting": "[3]; 30 mg QD, mRECIST", "value": 82.9, "unit": "%"},
      {"measurement": "median duration of response", "setting": "[3]; 30 mg QD, mRECIST", "value": 7.6, "unit": "months"},
      {"measurement": "Disease stabilization rate", "setting": "[3]; [8]", "value": "29 (82·9) n (%)"},
      {"measurement": "Objective response rate", "setting": "[3]; [8]", "value": "8 (22·9) n (%)"},
      {"measurement": "Patients achieving best overall response: Complete response", "setting": "[3]; [8]", "value": "0 n (%)"},
      {"measurement": "Patients achieving best overall response: Disease progression", "setting": "[3]; [8]", "value": "6 (17·1) n (%)"},
      {"measurement": "Patients achieving best overall response: Partial response", "setting": "[3]; [8]", "value": "8 (22·9) n (%)"},
      {"measurement": "Patients achieving best overall response: Stable disease", "setting": "[3]; [8]", "value": "21 (60·0) n (%)"},
      {"measurement": "objective response rate (ORR)", "setting": "[3]; 30 mg QD, mRECIST, 35 evaluable patients", "value": 22.9, "unit": "%"},
      {"measurement": "Patients achieving ≥50% reduction from baseline AFP", "setting": "[3]; 30 mg QD, patients with baseline AFP ≥200 ng/mL (n=15), mRECIST population", "value": "7 (46·7) n (%)"},
      {"measurement": "patients with a 50% decrease from baseline AFP at at least one time point", "setting": "[3]; 30 mg, baseline AFP ≥ 200 ng/mL", "value": 46.7, "unit": "%"},
      {"measurement": "patients achieving a PR", "setting": "[3]; 30 mg, mRECIST", "value": "eight"},
      {"measurement": "dose-proportionality assessment", "setting": "[4]; 30 to 45 mg, day 15", "value": "dose proportionality was not achieved"},
      {"measurement": "oral clearance (CL/F), 45-mg dose compared with 30-mg dose", "setting": "[4]; day 15, N=6, interpret with caution", "value": 50, "unit": "% higher"},
      {"measurement": "Tmax", "setting": "[4]", "value": "3 to 3.5", "unit": "h"},
      {"measurement": "Tmax", "setting": "[4]; 30 mg", "value": 3, "unit": "h"},
      {"measurement": "median TTP", "setting": "advanced HCC patients; one or no copy of NR1I3/CAR CAT haplotype", "value": "≈ 6 months"},
      {"measurement": "median TTP", "setting": "advanced HCC patients; two copies of NR1I3/CAR CAT haplotype", "value": "≈ 2 months"},
      {"measurement": "previously reported MTD", "setting": "[5]", "value": 60, "unit": "mg QD"}
    ]},
    {"smiles": "CNC(=O)c1cc(Oc2ccc(NC(=O)Nc3ccc(Cl)c(C(F)(F)F)c3)cc2)ccn1", "note": "[sorafenib]", "values": [
      {"measurement": "patients requiring dose reduction", "setting": "[6]; Asia-Pacific patients with HCC", "value": 30.9, "unit": "%"},
      {"measurement": "median OS", "setting": "[6]; pivotal Asia-Pacific sorafenib study", "value": 6.5, "unit": "months"}
    ]}
  ]
}
